Results from ChEMBL document CHEMBL4364345, “Synthesis and evaluation of 1,3,4-oxadiazole derivatives for development as broad-spectrum antibiotics” (Bioorg Med Chem, 2019).
Values after ≈ are worked out from the molar mass of the structure shown. Active and inactive are the calls of the source.

Legend:
Kocuria rhizophila = experiment: Antimicrobial activity against Kocuria rhizophila clinical isolate at 50 ug/disk incubated for 20 +/- 4 hrs by agar disk diffusion method; format: functional; conditions: read-out: DIZ
Outline: (§1)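 Agar disk diffusion on Mueller-Hinton agar swab-seeded from a 0.5 McFarland inoculum (about 10^8 CFU/ml). Cellulose discs got 50 μg compound (10 μl of 5 g/L in DMSO); a 10 μL DMSO disc was the control. Incubated aerobically at 35 ± 2 °C for 20 ± 4 h, then growth-inhibition diameters measured.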

MCF7 = experiment: Cytotoxicity against human MCF7 cells assessed as decrease in cell viability in MTT assay; format: cell-based
Outline: (§2)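 Cell viability was measured by MTT on a robotic screening platform. Residual viability was expressed as a percentage of the mean viable cells in DMSO-treated controls. Under 25-30% viability was considered cytotoxic, and IC50 values were derived.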

Enterococcus faecium [1] = experiment: Synergistic antimicrobial activity against Enterococcus faecium AUS0004 assessed as DIZ at 50 ug/disk incubated for 20 +/- 4 hrs in presence of erythromycin by agar disk diffusion method (reference value: 6 millimeter); format: functional; conditions: read-out: DIZ
Enterococcus faecalis [2] = experiment: Synergistic antimicrobial activity against Enterococcus faecalis ATCC 29212 assessed as DIZ at 50 ug/disk incubated for 20 +/- 4 hrs in presence of streptomycin by agar disk diffusion method (reference value: 18 millimeter); format: functional; conditions: read-out: DIZ
Caco-2 = experiment: Cytotoxicity against human Caco2 cells assessed as decrease in cell viability in MTT assay; format: cell-based; outline: as §2
Enterococcus faecium [3] = experiment: Antimicrobial activity against Enterococcus faecium AUS0004 by broth microdilution method; format: functional
Outline: (§3)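 MICs were set by broth microdilution following EUCAST guidelines, from three independent experiments reported as values or ranges. MICs were measured only where disk-diffusion inhibition diameters were 9 mm or more.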

Clostridium perfringens = experiment: Antimicrobial activity against Clostridium perfringens clinical isolate by broth microdilution method; format: functional
Outline: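 MIC by broth microdilution following EUCAST guidelines; values or ranges from three independent experiments. MICs were determined only where the disk diffusion inhibition diameter was at least 9 mm.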

Bacteroides fragilis = experiment: Antimicrobial activity against Bacteroides fragilis ATCC 25285 by broth microdilution method; format: functional; outline: as §3
Listeria monocytogenes [4] = experiment: Synergistic antimicrobial activity against Listeria monocytogenes clinical isolate assessed as DIZ at 50 ug/disk incubated for 20 +/- 4 hrs in presence of fosfomycin by agar disk diffusion method (reference value: 6 millimeter); format: functional; conditions: read-out: DIZ
Enterococcus faecium [5] = experiment: Antimicrobial activity against Enterococcus faecium HM1070 at 50 ug/disk incubated for 20 +/- 4 hrs by agar disk diffusion method; format: functional; conditions: read-out: DIZ; outline: as §1
Escherichia coli [6] = experiment: Bactericidal activity against TolC deficient Escherichia coli BW25113 by broth microdilution method; format: functional
Proteus mirabilis = experiment: Antimicrobial activity against Proteus mirabilis clinical isolate at 50 ug/disk incubated for 20 +/- 4 hrs by agar disk diffusion method; format: functional; conditions: read-out: DIZ; outline: as §1
Escherichia coli [7] = experiment: Antimicrobial activity against clpP-TolC deficient Escherichia coli BW25113 by agar disk diffusion method; format: functional
Morganella morganii [8] = experiment: Antimicrobial activity against Morganella morganii EB6 clinical isolate at 50 ug/disk incubated for 20 +/- 4 hrs by agar disk diffusion method; format: functional; conditions: read-out: DIZ; outline: as §1
Huh-7 = experiment: Cytotoxicity against human HuH7 cells assessed as decrease in cell viability in MTT assay; format: cell-based; outline: as §2
Enterococcus faecium [9] = experiment: Synergistic antimicrobial activity against Enterococcus faecium AUS0004 assessed as DIZ at 50 ug/disk incubated for 20 +/- 4 hrs in presence of gentamicin by agar disk diffusion method (reference value: 17 millimeter); format: functional; conditions: read-out: DIZ
Enterococcus faecium [10] = experiment: Synergistic antimicrobial activity against Enterococcus faecium AUS0004 assessed as DIZ at 50 ug/disk incubated for 20 +/- 4 hrs in presence of streptomycin by agar disk diffusion method (reference value: 22 millimeter); format: functional; conditions: read-out: DIZ
Enterococcus faecium [11] = experiment: Synergistic antimicrobial activity against Enterococcus faecium AUS0004 assessed as DIZ at 50 ug/disk incubated for 20 +/- 4 hrs in presence of rifampicin by agar disk diffusion method (reference value: 10 millimeter); format: functional; conditions: read-out: DIZ
Enterococcus faecium [12] = experiment: Synergistic antimicrobial activity against Enterococcus faecium AUS0004 assessed as DIZ at 50 ug/disk incubated for 20 +/- 4 hrs in presence of imipenem by agar disk diffusion method (reference value: 6 millimeter); format: functional; conditions: read-out: DIZ
Escherichia coli [13] = experiment: Antimicrobial activity against TolC deficient Escherichia coli BW25113 by broth microdilution method; format: functional
Outline: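 MIC by broth microdilution per EUCAST guidelines, in E. coli BW25113 and its previously described deletion derivative.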

Morganella morganii [14] = experiment: Antimicrobial activity against Morganella morganii EB8clinical isolate at 50 ug/disk incubated for 20 +/- 4 hrs by agar disk diffusion method; format: functional; conditions: EB8, read-out: DIZ; outline: as §1
Acinetobacter baumannii = experiment: Antimicrobial activity against Acinetobacter baumannii clinical isolate at 50 ug/disk incubated for 20 +/- 4 hrs by agar disk diffusion method; format: functional; conditions: read-out: DIZ; outline: as §1
Enterococcus faecalis [15] = experiment: Antimicrobial activity against Enterococcus faecalis ATCC 29212 by broth microdilution method; format: functional; outline: as §3
Streptococcus pyogenes = experiment: Antimicrobial activity against Streptococcus pyogenes clinical isolate by broth microdilution method; format: functional; outline: as §3
HCT-116 = experiment: Cytotoxicity against human HCT116 cells assessed as decrease in cell viability in MTT assay; format: cell-based; outline: as §2
Enterococcus faecalis [16] = experiment: Synergistic antimicrobial activity against Enterococcus faecalis ATCC 29212 assessed as DIZ at 50 ug/disk incubated for 20 +/- 4 hrs in presence of gentamicin by agar disk diffusion method (reference value: 13 millimeter); format: functional; conditions: read-out: DIZ
Enterococcus faecium [17] = experiment: Synergistic antimicrobial activity against Enterococcus faecium AUS0004 assessed as DIZ at 50 ug/disk incubated for 20 +/- 4 hrs in presence of ampicillin by agar disk diffusion method (reference value: 6 millimeter); format: functional; conditions: read-out: DIZ
Listeria monocytogenes [18] = experiment: Antimicrobial activity against Listeria monocytogenes clinical isolate at 50 ug/disk incubated for 20 +/- 4 hrs by agar disk diffusion method; format: functional; conditions: read-out: DIZ
Outline: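 Disk diffusion on MH agar with 5% horse blood, seeded by swab from a 0.5 McFarland suspension. Discs held 50 μg compound from a 5 g/L DMSO solution, with a DMSO-only control disc. Aerobic incubation at 35 ± 2 °C for 20 ± 4 h; inhibition zone diameter read.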

Enterococcus faecalis [19] = experiment: Synergistic antimicrobial activity against Enterococcus faecalis ATCC 29212 assessed as DIZ at 50 ug/disk incubated for 20 +/- 4 hrs in presence of rifampicin by agar disk diffusion method (reference value: 20 millimeter); format: functional; conditions: read-out: DIZ

Row | Compound | zone of inhibition at 50 µg/disc (Kocuria rhizophila) | IC50 (MCF7) | zone of inhibition at 50 µg/disc (Enterococcus faecium [1]) | zone of inhibition at 50 µg/disc (Enterococcus faecalis [2]) | IC50 (Caco-2) | MIC (Enterococcus faecium [3]) | MIC (Clostridium perfringens) | MIC (Bacteroides fragilis) | zone of inhibition at 50 µg/disc (Listeria monocytogenes [4]) | zone of inhibition at 50 µg/disc (Enterococcus faecium [5]) | zone of inhibition at 50 µg/disc (Proteus mirabilis) | diameter of the inhibition zone (DIZ) (Escherichia coli [7]) | zone of inhibition at 50 µg/disc (Morganella morganii [8]) | IC50 (Huh-7) | zone of inhibition at 50 µg/disc (Morganella morganii [14]) | zone of inhibition at 50 µg/disc (Acinetobacter baumannii) | MIC (Enterococcus faecalis [15]) | MIC (Streptococcus pyogenes) | IC50 (HCT-116) | zone of inhibition at 50 µg/disc (Listeria monocytogenes [18]) | further results
1 | O=C(Nc1nnc(-c2ccc(C(F)(F)F)cc2)o1)c1ccc(Cl)nc1 | 28 mm | > 25 µM | 22 mm | 22 mm | > 25 µM | 2 µg/mL (≈ 5.42 µM) | 4 µg/mL (≈ 10.8 µM) | 2 µg/mL (≈ 5.42 µM) | 29 mm | 24 mm | 6 mm | 27 mm | 6 mm | > 25 µM | 6 mm | 6 mm | 2 to 4 µg/mL (≈ 5.42 to 10.8 µM) | 32 µg/mL (≈ 86.8 µM) | > 25 µM | 31 mm | MBC (Escherichia coli [6]): > 32 µM; zone of inhibition at 50 µg/disc (Enterococcus faecium [9]): 25 mm; zone of inhibition at 50 µg/disc (Enterococcus faecium [10]): 26 mm; zone of inhibition at 50 µg/disc (Enterococcus faecium [11]): 22 mm; zone of inhibition at 50 µg/disc (Enterococcus faecium [12]): 24 mm; MIC (Escherichia coli [13]): 1 µM (≈ 0.369 µg/mL); zone of inhibition at 50 µg/disc (Enterococcus faecalis [16]): 23 mm; zone of inhibition at 50 µg/disc (Enterococcus faecium [17]): 24 mm; zone of inhibition at 50 µg/disc (Enterococcus faecalis [19]): 23 mm
2 | O=C(Nc1ncc(-c2ccc(F)cc2)o1)c1ccc(Cl)cc1 | 18 mm | 4 µM | 12 mm | 19 mm | 3 µM | 1 to 4 µg/mL (≈ 3.16 to 12.6 µM) | inactive | inactive | 15 mm | 13 mm | 6 mm | 13.3 mm | 6 mm | 3 µM | 6 mm | 6 mm | 2 to 16 µg/mL (≈ 6.31 to 50.5 µM) | 32 to 64 µg/mL (≈ 101 to 202 µM) | 2 µM | 17 mm | zone of inhibition at 50 µg/disc (Enterococcus faecium [9]): 18 mm; zone of inhibition at 50 µg/disc (Enterococcus faecium [10]): 21 mm; zone of inhibition at 50 µg/disc (Enterococcus faecium [11]): 15 mm; zone of inhibition at 50 µg/disc (Enterococcus faecium [12]): 13 mm; zone of inhibition at 50 µg/disc (Enterococcus faecalis [16]): 16 mm; zone of inhibition at 50 µg/disc (Enterococcus faecium [17]): 13 mm; zone of inhibition at 50 µg/disc (Enterococcus faecalis [19]): 20 mm
3 | O=C(Nc1nnc(-c2ccc(F)cc2)o1)c1ccc(Cl)cc1 | 11 mm | 22 µM | – | – | 14 µM | 16 µg/mL (≈ 50.4 µM) | 4 µg/mL (≈ 12.6 µM) | 2 to 4 µg/mL (≈ 6.3 to 12.6 µM) | – | 8 mm | 6 mm | 14.3 mm | 6 mm | 20 µM | 6 mm | 6 mm | 16 µg/mL (≈ 50.4 µM) | 32 to 64 µg/mL (≈ 101 to 201 µM) | 17 µM | 13 mm | MBC (Escherichia coli [6]): > 32 µM; MIC (Escherichia coli [13]): 2 µM (≈ 0.635 µg/mL)
4 | O=C(Nc1nnc(-c2ccc(C(F)(F)F)cc2)o1)c1cccc(Cl)c1 | 30 mm | 15 µM | 22 mm | 24 mm | 11 µM | 0.0625 to 0.25 µg/mL (≈ 0.17 to 0.68 µM) | 2 to 4 µg/mL (≈ 5.44 to 10.9 µM) | 1 to 2 µg/mL (≈ 2.72 to 5.44 µM) | 30 mm | 23 mm | 6 mm | 22.3 mm | 6 mm | 20 µM | 6 mm | 6 mm | 0.125 to 1 µg/mL (≈ 0.34 to 2.72 µM) | 4 to 32 µg/mL (≈ 10.9 to 87 µM) | 10 µM | 28 mm | MBC (Escherichia coli [6]): 16 µM (≈ 5.88 µg/mL); zone of inhibition at 50 µg/disc (Enterococcus faecium [9]): 25 mm; zone of inhibition at 50 µg/disc (Enterococcus faecium [10]): 26 mm; zone of inhibition at 50 µg/disc (Enterococcus faecium [11]): 26 mm; zone of inhibition at 50 µg/disc (Enterococcus faecium [12]): 24 mm; MBC (Escherichia coli [13]): 16 µM (≈ 5.88 µg/mL); MIC (Escherichia coli [13]): 0.25 µM (≈ 0.0919 µg/mL); zone of inhibition at 50 µg/disc (Enterococcus faecalis [16]): 23 mm; zone of inhibition at 50 µg/disc (Enterococcus faecium [17]): 24 mm; zone of inhibition at 50 µg/disc (Enterococcus faecalis [19]): 23 mm
